Results published in ChEMBL document CHEMBL1255300, “Pharmacodynamics of the antibacterial effect and emergence of resistance to tomopenem, formerly RO4908463/CS-023, in an in vitro pharmacokinetic model of Staphylococcus aureus infection” (Antimicrob Agents Chemother, 2008).
≈ marks a conversion by molar mass, not a printed value. Calls of active or inactive are those of the source. No cut-off for these calls is given here.

How the values were obtained:
Staphylococcus aureus [1] = assay: Antibacterial activity against methicillin-resistant Staphylococcus aureus 33815 infected in in vitro pharmacokinetic model assessed as reduction in viable count at 750 mg, iv every 8 hrs measured after 12 hrs using 10^8 CFU/ml inoculum; format: functional
In short: (§1)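 PK model at 37°C in 10% MHB. […] A 0.5 McFarland suspension (1 ml) was added and the model run overnight to reach 10^8 CFU/ml before dosing. Counts were spiral-plated on nutrient agar with β-lactamase. Change in log CFU/ml was measured from time 0; at least triplicate.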

Staphylococcus aureus [2] = assay: Antibacterial activity against methicillin-resistant Staphylococcus aureus 33921 by broth dilution method; format: functional
In short: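 MIC by CLSI broth dilution, or by broth dilution in 10% Mueller-Hinton broth at nondoubling dilutions.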

Staphylococcus aureus [3] = assay: AUBKC (0 to 48 hrs) in methicillin-resistant Staphylococcus aureus 33815 infected in in vitro pharmacokinetic model at 1500 mg, iv every 8 hrs using 10^8 CFU/ml inoculum; format: functional
In short: (§2)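 Single-compartment dilutional in vitro PK model at 37°C in 10% Mueller-Hinton broth, stirred, flow 132 ml/h. […] Inoculum 10^6 CFU/ml added 45 min before dosing, or 10^8 CFU/ml run overnight. Viable counts with β-lactamase neutralisation. AUBKC by log-linear trapezoidal rule, at least triplicate.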

Staphylococcus aureus [4] = assay: Antibacterial activity against methicillin-resistant Staphylococcus aureus 33922 infected in in vitro pharmacokinetic model assessed as reduction in viable count at 750 mg, iv every 8 hrs measured after 24 hrs using 10^8 CFU/ml inoculum; format: functional
Staphylococcus aureus [5] = assay: Antibacterial activity against methicillin-resistant Staphylococcus aureus 33820 assessed as viable count at 2 times of MIC after 24 hrs using 10^6 CFU/ml inoculum; format: functional, organism-based
Staphylococcus aureus [6] = assay: AUBKC (0 to 48 hrs) in methicillin-resistant Staphylococcus aureus 33921 infected in in vitro pharmacokinetic model at 750 mg, iv every 8 hrs using 10^6 CFU/ml inoculum; format: functional; in short: as §2
Staphylococcus aureus [7] = assay: Antibacterial activity against methicillin-sensitive Staphylococcus aureus 5956 infected in in vitro pharmacokinetic model assessed as time required to 99.9% killing at 750 mg, iv every 8 hrs using 10^6 CFU/ml inoculum; format: functional
Staphylococcus aureus [8] = assay: AUBKC (0 to 48 hrs) in methicillin-resistant Staphylococcus aureus 33815 infected in in vitro pharmacokinetic model at 1500 mg, iv every 8 hrs using 10^6 CFU/ml inoculum; format: functional; in short: as §2
Staphylococcus aureus [9] = assay: AUBKC (0 to 48 hrs) in methicillin-resistant Staphylococcus aureus 33922 infected in in vitro pharmacokinetic model at 750 mg, iv every 8 hrs using 10^8 CFU/ml inoculum; format: functional; in short: as §2
Staphylococcus aureus [10] = assay: Antibacterial activity against methicillin-resistant Staphylococcus aureus 33922 infected in in vitro pharmacokinetic model assessed as reduction in viable count at 1500 mg, iv every 8 hrs measured after 24 hrs using 10^8 CFU/ml inoculum; format: functional
Staphylococcus aureus [11] = assay: Antibacterial activity against methicillin-resistant Staphylococcus aureus 33922 infected in in vitro pharmacokinetic model assessed as reduction in viable count at 750 mg, iv every 8 hrs measured after 36 hrs using 10^6 CFU/ml inoculum; format: functional
Staphylococcus aureus [12] = assay: Antibacterial activity against methicillin-resistant Staphylococcus aureus 33815 infected in in vitro pharmacokinetic model assessed as reduction in viable count at 750 mg, iv every 8 hrs measured after 36 hrs using 10^8 CFU/ml inoculum; format: functional; in short: as §1
Staphylococcus aureus [13] = assay: T>MIC for static effect in methicillin-resistant Staphylococcus aureus 33922 in in vitro pharmacokinetic model after 24 hrs using 10^6 CFU/ml inoculum; format: functional
Staphylococcus aureus [14] = assay: Antibacterial activity against methicillin-resistant Staphylococcus aureus 33921 infected in in vitro pharmacokinetic model assessed as time required to 99.9% killing at 750 mg, iv every 8 hrs using 10^6 CFU/ml inoculum; format: functional
Staphylococcus aureus [15] = assay: T>MIC for 4-log drop in count in methicillin-sensitive Staphylococcus aureus 5956 in in vitro pharmacokinetic model after 24 hrs using 10^8 CFU/ml inoculum; format: functional
In short: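 Dose-ranging: 7–13 simulated regimens per strain giving T>MIC of 0–100% (MIC from 10% MHB), at 106 or 10^8 CFU/ml as stated.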

Staphylococcus aureus [16] = assay: T>MIC for 3-log drop in count in methicillin-resistant Staphylococcus aureus 33827 in in vitro pharmacokinetic model after 24 hrs using 10^6 CFU/ml inoculum; format: functional
Staphylococcus aureus [17] = assay: AUBKC (0 to 48 hrs) in methicillin-resistant Staphylococcus aureus 33827 infected in in vitro pharmacokinetic model at 750 mg, iv every 8 hrs using 10^8 CFU/ml inoculum; format: functional; in short: as §2
Staphylococcus aureus [18] = assay: AUBKC (0 to 24 hrs) in methicillin-resistant Staphylococcus aureus 33820 infected in in vitro pharmacokinetic model at 750 mg, iv every 8 hrs using 10^6 CFU/ml inoculum; format: functional; in short: as §2
Staphylococcus aureus [19] = assay: Antibacterial activity against methicillin-resistant Staphylococcus aureus 33820 assessed as viable count at 4 times of MIC after 48 hrs using 10^6 CFU/ml inoculum; format: functional, organism-based
Staphylococcus aureus [20] = assay: Antibacterial activity against methicillin-resistant Staphylococcus aureus 33827 infected in in vitro pharmacokinetic model assessed as time required to 99.9% killing at 1500 mg, iv every 8 hrs using 10^6 CFU/ml inoculum; format: functional
In short: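 Single-compartment dilutional in vitro PK model, 10% Mueller-Hinton broth, 37°C, stirred, dilution 132 ml/h. […] Inoculum 10^6 CFU/ml (added 45 min pre-dose) or 10^8 CFU/ml (run overnight). Viable counts by spiral plating, beta-lactamase neutralization, detection limit 10^2 CFU/ml. At least triplicate.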

Staphylococcus aureus [21] = assay: Antibacterial activity against methicillin-sensitive Staphylococcus aureus 5956 infected in in vitro pharmacokinetic model assessed as reduction in viable count at 750 mg, iv every 8 hrs measured after 12 hrs using 10^6 CFU/ml inoculum; format: functional
Staphylococcus aureus [22] = assay: Antibacterial activity against methicillin-resistant Staphylococcus aureus 33820 infected in in vitro pharmacokinetic model assessed as reduction in viable count at 1500 mg, iv every 8 hrs measured after 24 hrs using 10^6 CFU/ml inoculum; format: functional
In short: (§3)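 Single-compartment dilutional in vitro PK model, 37°C, stirred, in 10% Mueller-Hinton broth. […] Inoculum 10^6 CFU/ml from a 24-h plate culture was added 45 min before dosing. Viable counts by spiral plating on nutrient agar with β-lactamase neutralization. Log change was taken from time 0; detection limit 10^2 CFU/ml; at least triplicate.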

Staphylococcus aureus [23] = assay: Antibacterial activity against methicillin-resistant Staphylococcus aureus 33820 infected in in vitro pharmacokinetic model assessed as reduction in viable count at 1500 mg, iv every 8 hrs measured after 12 hrs using 10^6 CFU/ml inoculum; format: functional; in short: as §3
Staphylococcus aureus [24] = assay: Antibacterial activity against methicillin-resistant Staphylococcus aureus 33829 in in vitro pharmacokinetic model assessed as viable count at 6 times of MIC; format: functional
In short: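 Preexposure population analysis: time-zero model samples plated on nutrient agar without drug and with drug at multiples of the 10% broth MIC. Growth reported as log CFU/ml, detection limit 2 log10.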

Staphylococcus aureus [25] = assay: T>MIC for static effect in methicillin-resistant Staphylococcus aureus 33820 in in vitro pharmacokinetic model after 24 hrs using 10^6 CFU/ml inoculum; format: functional

What does the source list for `C[C@@H](O)[C@H]1C(=O)N2C(C(=O)O)=C(S[C@H]3C[C@@H](C(=O)N4CC[C@H](NC(=O)CNC(=N)N)C4)N(C)C3)[C@H](C)[C@H]12` [TOMOPENEM]?
log10CFU/ml (Staphylococcus aureus [1]): 1.7; MIC (Staphylococcus aureus [2]): 0.5 µg/mL (≈ 0.93 µM); AUBC (Staphylococcus aureus [3]): 152.6 log10CFU/ml.hr; log10CFU/ml (Staphylococcus aureus [4]): 5; Activity (Staphylococcus aureus [5]): inactive; AUBC (Staphylococcus aureus [6]): 41 log10CFU/ml.hr; Time (Staphylococcus aureus [7]): 6 h; AUBC (Staphylococcus aureus [8]): 12.5 log10CFU/ml.hr; AUBC (Staphylococcus aureus [9]): 81.5 log10CFU/ml.hr; log10CFU/ml (Staphylococcus aureus [10]): 5; log10CFU/ml (Staphylococcus aureus [11]): 4; log10CFU/ml (Staphylococcus aureus [12]): 5.5; fT>MIC (Staphylococcus aureus [13]): 1.3%; Time (Staphylococcus aureus [14]): 12 h; fT>MIC (Staphylococcus aureus [15]): 20.1%; fT>MIC (Staphylococcus aureus [16]): 43%; AUBC (Staphylococcus aureus [17]): 87.9 log10CFU/ml.hr; AUBC (Staphylococcus aureus [18]): 28.6 log10CFU/ml.hr; Activity (Staphylococcus aureus [19]): Active; Time (Staphylococcus aureus [20]): 12 h; log10CFU/ml (Staphylococcus aureus [21]): 4.1; log10CFU/ml (Staphylococcus aureus [22]): 4.2; log10CFU/ml (Staphylococcus aureus [23]): 4.2; log10CFU/ml (Staphylococcus aureus [24]): 2.7; fT>MIC (Staphylococcus aureus [25]): 5.9%
